The record followed here is ChEMBL document CHEMBL3044850, “Synthesis and biological activities of novel pyrazole oxime derivatives containing a 2-chloro-5-thiazolyl moiety” (2008).

Type in all cases: functional
The test system of test [1] is Aphis medicaginis. The experiment in a line: Insecticidal activity against Aphis medicaginis in soybean tender shoots assessed as mortality at 0.2 mg/ml treated for 5 secs measured after 48 hr. A digest of the protocol:
(§1)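 Insects held at 26 °C, 60% relative humidity, 14 h photoperiod. Acetone stock at 0.5 mg/mL is diluted with water containing TW-20. Soybean tender shoots bearing 60 insects are dipped for 5 s, drained, then kept under the same conditions. Mortality is scored after 48 h relative to untreated controls, in triplicate.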

A further test relates to Mycosphaerella arachidis. Nature of the test: Fungicidal activity against Mycosphaerella arachidis assessed as growth inhibition at 50 ug/ml at 23 degC after 3 days. The note with it: 72 h, read-out: GI. A digest of the protocol: (§2)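 Test solutions were made at 500 µg/mL and mixed 1:9 with agar medium to give 50 µg/mL plates. A 4 mm plug from the edge of actively growing mycelium was placed at the plate centre and incubated at 23 °C. Colony diameter was measured after 3 days against a sterile water plus medium blank, in triplicate. Inhibition = [(C − T)/C] × 100%.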

The subject of a further test is Tetranychus cinnabarinus. Nature of the test: Insecticidal activity against Tetranychus cinnabarinus (carmine spider mite) in soybean tender shoots assessed as mortality at 0.2 mg/ml treated for 5 secs measured after 48 hr. In a few lines: as §1
In the next test the test system is Fusarium graminearum. Nature of the test: Fungicidal activity against Fusarium graminearum assessed as growth inhibition at 50 ug/ml at 23 degC after 3 days. The note with it: 72 h, read-out: GI. In a few lines:
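Mycelial growth test in agar plates with 50 µg/mL final compound (from 500 µg/mL solution diluted into medium). A 4 mm plug from active mycelium fringe is placed centrally and incubated at 23 °C. Diameter is read after 3 days against a sterile water plus medium blank, in triplicate. Inhibition I = [(C − T)/C] × 100%.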

The subject of test [2] is Aphis medicaginis. The experiment in a line: Insecticidal activity against Aphis medicaginis in soybean tender shoots assessed as mortality treated for 5 secs measured after 48 hr.
Test [3] concerns Aphis medicaginis. Nature of the test: Insecticidal activity against Aphis medicaginis in soybean tender shoots assessed as mortality at 0.5 mg/ml treated for 5 secs measured after 48 hr. A digest of the protocol:
as §1

The subject of test [4] is Botryosphaeria berengeriana. The experiment in a line: Fungicidal activity against Botryosphaeria berengeriana assessed as growth inhibition at 50 ug/ml at 23 degC after 3 days. A digest of the protocol:
as §2

A further test deals with Alternaria solani. The experiment in a line: Fungicidal activity against Alternaria solani assessed as growth inhibition at 50 ug/ml at 23 degC after 3 days. As to conditions: 72 h, read-out: GI. A digest of the protocol:
as §2

The test system of the next test is Cucumis sativus. Nature of the test: Growth regulation of Cucumis sativus (cucumber) seeds assessed as rhizogenesis at 10 ug/ml at 24 degC after 3 days by cucumber cotyledon test. In a few lines: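 Cucumber seeds (JINKE No. 4) were germinated in the dark at 24 °C for 3 days, and cotyledons of uniform size were selected. Sample in DMF (10 µg/mL) was sprayed onto filter paper and dried, then the paper was wetted with distilled water. Ten cotyledons were incubated in the dark at 24 °C for 3 days. Rhizogenesis was counted per 10 hypocotyls, in triplicate, with a distilled-water control and Student's t test.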

The next test deals with Cladosporium cucumerinum. Nature of the test: Fungicidal activity against Cladosporium cucumerinum assessed as growth inhibition at 50 ug/ml at 23 degC after 3 days. As to conditions: 72 h, read-out: GI. A digest of the protocol: as §2

≈ marks a conversion by molar mass, not a printed value. Calls of active or inactive are those of the source. The calls are words filed in the database; no cut-off is given here.

In the case of `Cn1nc(C(F)(F)F)c(/C=N/OCc2cnc(Cl)s2)c1Oc1ccc(Cl)cc1Cl`, the figures for the mortality at 200 µg/mL in the test with Aphis medicaginis [1] and in the test on Tetranychus cinnabarinus were 86.3% and 7.2%, respectively. The inhibition of growth at 50 µg/mL was found to be 42.5% with Mycosphaerella arachidis, 24.3% in the test with Fusarium graminearum, 29.2% in the test on Alternaria solani and 32.3% in the test on Cladosporium cucumerinum. The median lethal concentration (LC50) in the test on Aphis medicaginis [2] was 22.9 µg/mL (≈ 47.1 µM). Moreover, the mortality at 500 µg/mL in the test on Aphis medicaginis [3] was determined as 97.4%. In addition, in test [4], the “growth inhibition (GI)” value is “inactive”. Moreover, the Activity with Cucumis sativus stood at 72.3%.
Take `Cn1nc(C(F)(F)F)c(/C=N/OCc2cnc(Cl)s2)c1Sc1ccc(Cl)cc1`: the mortality at 200 µg/mL with Aphis medicaginis [1] was determined as 80.4%; with Tetranychus cinnabarinus it was 11.3%. Also, the inhibition of growth at 50 µg/mL amounted to 25.8% in the test with Mycosphaerella arachidis; 32.6% with Fusarium graminearum; 42.4% in test [4] (72 h, read-out: GI); 28.8% in the test with Alternaria solani; 18.9% in the test with Cladosporium cucumerinum. Further, the median lethal concentration (LC50) in the test with Aphis medicaginis [2] amounted to 26.2 µg/mL (≈ 56.1 µM). For the same compound, the mortality at 500 µg/mL in the test on Aphis medicaginis [3] is 91.4%. The Activity with Cucumis sativus came to 34.7%.
